Results reported in ChEMBL document CHEMBL4002637, “Synthesis, characterization, in vitro SAR and in vivo evaluation of N,N'bisnaphthylmethyl 2-alkyl substituted imidazolium salts against NSCLC” (Bioorg Med Chem Lett, 2017).
Calls of active or inactive are those of the source. The rule behind the calls is not given here.

Legend:
NCI-H1975 [1] = assay: Potency index, ratio of compound cisplatin IC50 to compound IC50 for human NCI-H1975 cells using 10% 2-HPbetaCD compound formulation; assay type: functional
NCI-H460 [2] = assay: Induction of apoptosis in human NCI-H460 cells assessed as morphological changes at 40 uM up to 3 hrs by Annexin V-FITC/propidium iodide staining based fluorescence microscopic method; assay type: functional, cell-based
Mus musculus [3] = assay: Acute toxicity in C57BL/6 mouse assessed as weight regain at 20 mg/kg, ip administered as 20% 2HPbetaCD formulation measured on day 4 to 14 post dose; assay type: organism-based; conditions: in vivo
Procedure, shortened: (§1)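 Female/male not stated; C57BL/6 mice received 20 mg/kg IP on day zero in 100 μL of 20% (w/v) 2-HPβCD, then a second 15 mg/kg IP dose on day fourteen. Vehicle controls got 100 μL of 20% 2-HPβCD IP on days 0, 7, 14, 21, 25 and 29. Body weight and behaviour were monitored throughout, with survival plotted Kaplan-Meier.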

HOP-62 = assay: Growth inhibition of human HOP62 cells assessed as cell growth at 10 uM after 24 hrs by SRB assay relative to control; assay type: functional; conditions: HOP-62, 24 h, read-out: Activity
Procedure, shortened: (§2)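 NCI DTP one-dose screen: cells plated at density set by doubling rate, incubated overnight, then exposed to compound at 10 μM for 24 hours. Growth percentage from protein density at end versus start of experiment, relative to initial cell number.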

NCI-H322M [4] = assay: Growth inhibition of human NCI-H322M cells after 24 hrs by SRB assay; assay type: functional
NCI-H1975 [5] = assay: Antiproliferative activity against human NCI-H1975 cells using 1% DMSO/water compound formulation after 72 hrs by MTT assay; assay type: functional, cell-based; conditions: NCI-H1975, 72 h
Procedure, shortened: (§3)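 MTT anti-proliferation on NSCLC lines. Compounds dissolved in DMSO, diluted with water to 1% DMSO, then into growth medium (max 0.032% DMSO on cells); or dissolved in 10% (w/v) 2-HPβCD in water, then diluted (max 0.008% w/w 2-HPβCD in wells; vehicle controls at 0.008%). IC50 = concentration giving 50% loss of viability versus control cells. Cisplatin dissolved in water with stirring.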

Bos taurus [6] = species on record: Bos taurus; assay: Binding affinity to calf thymus DNA assessed as increase in viscosity at 10 to 70 uM using 10% 2HPbetaCD/water compound formulation by Ostwald viscometric method
NCI-H460 [7] = assay: Antiproliferative activity against human NCI-H460 cells using 10% 2-HPbetaCD compound formulation after 72 hrs by MTT assay; assay type: functional, cell-based; conditions: NCI-H460, 72 h; procedure, shortened: as §3
HOP-92 [8] = assay: Growth inhibition of human HOP92 cells assessed as cell growth at 10 uM after 24 hrs by SRB assay relative to control; assay type: functional; conditions: HOP-92, 24 h, read-out: Activity; procedure, shortened: as §2
Bos taurus [9] = species on record: Bos taurus; assay: Binding affinity to calf thymus DNA assessed as increase in viscosity at 10 to 70 uM using 1% DMSO/water compound formulation by Ostwald viscometric method
A549 [10] = assay: Antiproliferative activity against human A549 cells using 10% 2-HPbetaCD compound formulation after 72 hrs by MTT assay; assay type: functional, cell-based; conditions: A549, 72 h; procedure, shortened: as §3
A549 [11] = assay: Growth inhibition of human A549 cells after 24 hrs by SRB assay; assay type: functional; conditions: A549, 24 h
Mus musculus [12] = assay: Acute toxicity in C57BL/6 mouse assessed as weight loss at 20 mg/kg, ip administered as 20% 2HPbetaCD formulation; assay type: organism-based; conditions: in vivo; procedure, shortened: as §1
Bos taurus [13] = species on record: Bos taurus; assay: Inhibition of ethidium bromide binding to calf thymus DNA assessed as at 13.3 uM using 10% 2HPbetaCD/water compound formulation by spectrofluorometric method
NCI-H522 = assay: Growth inhibition of human NCI-H522 cells assessed as cell growth at 10 uM after 24 hrs by SRB assay relative to control; assay type: functional; conditions: NCI-H522, 24 h, read-out: Activity; procedure, shortened: as §2
Bos taurus [14] = species on record: Bos taurus; assay: Inhibition of ethidium bromide binding to calf thymus DNA assessed as at 13.3 uM using 1% DMSO/water compound formulation by spectrofluorometric method
NCI-H460 [15] = assay: Induction of apoptosis in human NCI-H460 cells at 40 uM up to 12 hrs using 10% 2HPbetaCD/water compound formulation by Annexin V-FITC/propidium iodide staining based fluorescence microscopic method; assay type: functional, cell-based
Procedure, shortened: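 Annexin V-FITC/propidium iodide staining of H460 cells in 6-well plates. Compound given in 10% (w/v) 2-HPβCD aqueous solution. Imaged at 12, 14, 17 and 20 h with 20× objective as merged transmitted, green and red channels. Controls: 2-HPβCD and cisplatin, 20 h.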

[16] = Aqueous solubility of the compound in water; assay type: physicochemical; conditions: buffer
HCC827 [17] = assay: Antiproliferative activity against human HCC827 cells using 10% 2-HPbetaCD compound formulation after 72 hrs by MTT assay; assay type: functional, cell-based; conditions: HCC827, 72 h; procedure, shortened: as §3
NCI-H1975 [18] = assay: Potency index, ratio of compound cisplatin IC50 to compound IC50 for human NCI-H1975 cells using 1% DMSO/water compound formulation; assay type: functional
HOP-92 [19] = assay: Growth inhibition of human HOP92 cells after 24 hrs by SRB assay; assay type: functional; conditions: HOP-92, 24 h
[20] = Solubility of the compound in 1% DMSO/water solution; assay type: physicochemical; conditions: buffer
HCC827 [21] = assay: Antiproliferative activity against human HCC827 cells using 1% DMSO/water compound formulation after 72 hrs by MTT assay; assay type: functional, cell-based; conditions: HCC827, 72 h; procedure, shortened: as §3
NCI-H460 [22] = assay: Growth inhibition of human NCI-H460 cells assessed as cell growth at 10 uM after 24 hrs by SRB assay relative to control; assay type: functional; conditions: NCI-H460, 24 h, read-out: Activity; procedure, shortened: as §2
NCI-H226 = assay: Growth inhibition of human NCI-H226 cells assessed as cell growth at 10 uM after 24 hrs by SRB assay relative to control; assay type: functional; conditions: NCI-H226, 24 h, read-out: Activity; procedure, shortened: as §2
A549 [23] = assay: Growth inhibition of human A549 cells assessed as cell growth at 10 uM after 24 hrs by SRB assay relative to control; assay type: functional; conditions: A549, 24 h, read-out: Activity; procedure, shortened: as §2
NCI-H460 [24] = assay: Induction of apoptosis in human NCI-H460 cells at 40 uM up to 1 hr using 1% DMSO/water compound formulation by Annexin V-FITC/propidium iodide staining based fluorescence microscopic method; assay type: functional, cell-based
Mus musculus [25] = assay: Acute toxicity in C57BL/6 mouse assessed as lethargic movement at 20 mg/kg, ip administered as 20% 2HPbetaCD formulation on day 1 followed by redosing with 15 mg/kg, ip on day 14 measured on day 15 post first dose; assay type: organism-based; conditions: in vivo; procedure, shortened: as §1
NCI-H322M [26] = assay: Growth inhibition of human NCI-H322M cells assessed as cell growth at 10 uM after 24 hrs by SRB assay relative to control; assay type: functional; conditions: read-out: Activity; procedure, shortened: as §2
[27] = read-out: LC50 (the source's name)

**Q.** For CCc1n(Cc2ccc3ccccc3c2)cc[n+]1Cc1ccc2ccccc2c1.[Br-], which “Ratio IC50” value (NCI-H1975 [1]) is on record?
**A.** 17

**Q.** What about the Activity (NCI-H460 [2]) of the same compound?
**A.** inactive

**Q.** And the Activity (Mus musculus [3])?
**A.** Toxic

**Q.** What about the growth at 10 µM (HOP-62) of the same compound?
**A.** 11.9%

**Q.** What about the GI50 (NCI-H322M [4]) of the same compound?
**A.** 2120 nM

**Q.** What about the LC50 (lethal concentration 50%) (NCI-H322M [4]) of the same compound?
**A.** 6710 nM

**Q.** And the TGI (NCI-H322M [4])?
**A.** 6710 nM

**Q.** And the IC50 (NCI-H1975 [5])?
**A.** 660 nM

**Q.** And the Activity (Bos taurus [6])?
**A.** inactive

**Q.** And the IC50 (NCI-H460 [7])?
**A.** 990 nM

**Q.** What about the growth at 10 µM (HOP-92 [8]) of the same compound?
**A.** -31.4%

**Q.** What about the Activity (Bos taurus [9]) of the same compound?
**A.** inactive

**Q.** What about the IC50 (A549 [10]) of the same compound?
**A.** 2340 nM

**Q.** And the GI50 (A549 [11])?
**A.** 2590 nM

**Q.** What about the TGI (A549 [11]) of the same compound?
**A.** 13900 nM

**Q.** What about the CC50 (A549 [11]; [27]) of the same compound?
**A.** 57900 nM

**Q.** What about the Activity (Mus musculus [12]) of the same compound?
**A.** Toxic

**Q.** What about the inhibition (Bos taurus [13]) of the same compound?
**A.** inactive

**Q.** What about the growth at 10 µM (NCI-H522) of the same compound?
**A.** -25.4%

**Q.** And the inhibition (Bos taurus [14])?
**A.** inactive

**Q.** And the Activity (NCI-H460 [15])?
**A.** inactive

**Q.** And the solubility [16]?
**A.** < 500 µg/mL

**Q.** What about the IC50 (HCC827 [17]) of the same compound?
**A.** 970 nM

**Q.** And the “Ratio IC50” value (NCI-H1975 [18])?
**A.** 15

**Q.** And the GI50 (HOP-92 [19])?
**A.** 338 nM

**Q.** And the TGI (HOP-92 [19])?
**A.** 1770 nM

**Q.** And the CC50 (HOP-92 [19]; [27])?
**A.** 1770 nM

**Q.** And the solubility [20]?
**A.** Soluble

**Q.** And the IC50 (HCC827 [21])?
**A.** 1150 nM

**Q.** What about the growth at 10 µM (NCI-H460 [22]) of the same compound?
**A.** 5.54%

**Q.** And the growth at 10 µM (NCI-H226)?
**A.** 6.75%

**Q.** And the growth at 10 µM (A549 [23])?
**A.** 28.5%

**Q.** What about the Activity (NCI-H460 [24]) of the same compound?
**A.** Active

**Q.** And the Activity (Mus musculus [25])?
**A.** Toxic

**Q.** What about the growth at 10 µM (NCI-H322M [26]) of the same compound?
**A.** 44.3%
